According to ChEMBL document CHEMBL1764968, “Structural simplification of bioactive natural products with multicomponent synthesis. 3. Fused uracil-containing heterocycles as novel topoisomerase-targeting agents” (2011):
Calls of active or inactive are those of the source. The rule behind the calls is not given here.

Legend:
Jurkat = assay: Cytotoxicity against human Jurkat cells after 72 hrs by MTT assay; assay type: functional
Outline: (§1)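 Cells plated 24 h in 96-well plates at 10,000–40,000 cells/mL depending on line. U373 grown in MEM, other lines in RPMI, both with 5% heat-inactivated FCS. Cells exposed to compounds (or none, control) for 72 h. MTT reduction to formazan read at 570 nm against 630 nm reference. Sextuplicate per condition.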

HeLa = assay: Cytotoxicity against human HeLa cells after 72 hrs by MTT assay; assay type: functional; outline: as §1
U-373MG ATCC = assay: Cytostatic activity against human U373 cells assessed as morphological changes after 72 hrs by phase contrast microscopy; assay type: functional, cell-based
[1] = biological target: T1, DNA topoisomerase 1 (Homo sapiens) (UniProt P11387); assay: Effect on human DNA topoisomerase 1-mediated supercoiled pGEM1 plasmid DNA cleavage complex stabilization at up to 100 uM by agarose gel electrophoresis
T1 sequence (whole entry): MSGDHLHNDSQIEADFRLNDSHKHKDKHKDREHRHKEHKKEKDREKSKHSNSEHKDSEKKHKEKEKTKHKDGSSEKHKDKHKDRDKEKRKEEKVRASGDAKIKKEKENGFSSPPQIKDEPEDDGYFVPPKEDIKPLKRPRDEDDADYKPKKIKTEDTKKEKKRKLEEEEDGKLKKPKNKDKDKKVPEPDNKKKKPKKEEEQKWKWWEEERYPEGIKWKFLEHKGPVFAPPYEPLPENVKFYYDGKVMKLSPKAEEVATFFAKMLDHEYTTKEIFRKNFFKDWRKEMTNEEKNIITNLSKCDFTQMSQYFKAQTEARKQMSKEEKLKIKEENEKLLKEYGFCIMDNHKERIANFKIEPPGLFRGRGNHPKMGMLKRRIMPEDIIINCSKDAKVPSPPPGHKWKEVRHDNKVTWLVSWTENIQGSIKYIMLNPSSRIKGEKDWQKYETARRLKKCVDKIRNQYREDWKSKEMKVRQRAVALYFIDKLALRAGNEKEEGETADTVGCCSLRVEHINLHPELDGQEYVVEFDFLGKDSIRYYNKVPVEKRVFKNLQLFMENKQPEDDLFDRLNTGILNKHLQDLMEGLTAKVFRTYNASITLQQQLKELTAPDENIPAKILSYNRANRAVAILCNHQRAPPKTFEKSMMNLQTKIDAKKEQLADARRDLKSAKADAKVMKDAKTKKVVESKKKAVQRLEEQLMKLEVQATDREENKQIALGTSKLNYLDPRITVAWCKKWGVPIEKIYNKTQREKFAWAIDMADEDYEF

LoVo = assay: Cytotoxicity against human LoVo cells after 72 hrs by MTT assay; assay type: functional; outline: as §1
SK-MEL = assay: Cytotoxicity against human SK-MEL cells after 72 hrs by MTT assay; assay type: functional; outline: as §1
[2] = biological target: DNA topoisomerase 2-alpha (Homo sapiens) (UniProt P11388); assay: Inhibition of human DNA topoisomerase 2-mediated decatenation of catenated kinetoplast DNA at 5 uM after 1 hr by agarose gel electrophoresis
Chain of DNA topoisomerase 2-alpha (Homo sapiens) (P11388 whole entry): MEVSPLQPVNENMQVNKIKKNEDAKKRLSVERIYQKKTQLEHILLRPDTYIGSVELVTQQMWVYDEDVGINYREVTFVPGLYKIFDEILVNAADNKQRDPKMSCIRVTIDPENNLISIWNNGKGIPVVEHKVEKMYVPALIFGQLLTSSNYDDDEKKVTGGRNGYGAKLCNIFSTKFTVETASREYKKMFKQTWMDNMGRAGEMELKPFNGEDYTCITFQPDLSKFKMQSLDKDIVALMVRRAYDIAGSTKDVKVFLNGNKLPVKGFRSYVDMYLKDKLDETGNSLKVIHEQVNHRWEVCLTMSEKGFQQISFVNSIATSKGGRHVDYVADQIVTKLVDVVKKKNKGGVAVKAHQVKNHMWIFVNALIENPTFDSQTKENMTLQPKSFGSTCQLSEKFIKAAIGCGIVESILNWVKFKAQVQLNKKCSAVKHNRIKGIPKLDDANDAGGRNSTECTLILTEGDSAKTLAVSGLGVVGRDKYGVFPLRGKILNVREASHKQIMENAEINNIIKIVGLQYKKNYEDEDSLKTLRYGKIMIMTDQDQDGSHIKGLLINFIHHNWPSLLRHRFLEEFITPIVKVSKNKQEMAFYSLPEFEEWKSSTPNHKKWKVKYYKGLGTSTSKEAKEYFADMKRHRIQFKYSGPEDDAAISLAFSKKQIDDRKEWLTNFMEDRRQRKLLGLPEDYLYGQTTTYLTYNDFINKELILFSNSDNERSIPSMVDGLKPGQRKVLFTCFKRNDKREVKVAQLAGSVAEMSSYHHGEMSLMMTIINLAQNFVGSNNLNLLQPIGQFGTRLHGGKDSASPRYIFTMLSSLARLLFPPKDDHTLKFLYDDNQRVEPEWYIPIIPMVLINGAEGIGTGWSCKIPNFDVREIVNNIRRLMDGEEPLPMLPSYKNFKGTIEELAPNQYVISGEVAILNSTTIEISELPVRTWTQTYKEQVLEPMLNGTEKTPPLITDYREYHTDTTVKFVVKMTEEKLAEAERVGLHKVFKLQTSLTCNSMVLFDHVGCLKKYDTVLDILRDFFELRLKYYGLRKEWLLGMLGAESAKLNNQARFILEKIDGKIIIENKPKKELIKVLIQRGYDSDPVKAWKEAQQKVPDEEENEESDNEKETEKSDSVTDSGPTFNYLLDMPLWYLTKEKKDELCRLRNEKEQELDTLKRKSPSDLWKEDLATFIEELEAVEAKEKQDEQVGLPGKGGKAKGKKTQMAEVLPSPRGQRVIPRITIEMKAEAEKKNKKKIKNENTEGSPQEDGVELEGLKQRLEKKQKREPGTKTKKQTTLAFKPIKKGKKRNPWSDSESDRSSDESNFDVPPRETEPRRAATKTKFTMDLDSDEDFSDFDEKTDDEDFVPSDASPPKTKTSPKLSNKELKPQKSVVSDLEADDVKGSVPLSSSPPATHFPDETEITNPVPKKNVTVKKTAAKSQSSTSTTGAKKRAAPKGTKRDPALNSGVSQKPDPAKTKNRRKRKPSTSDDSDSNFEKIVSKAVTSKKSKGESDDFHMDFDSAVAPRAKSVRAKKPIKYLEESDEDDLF
Outline: (§2)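 0.2 μg catenated kinetoplast DNA incubated 1 h at 37 °C with compound in 50 mM Tris-Cl pH 8.0, 150 mM NaCl, 10 mM MgCl2, 5 mM ATP, 0.5 mM DTT, 30 μg/mL BSA. Doxorubicin 5 μM as positive control. Stopped with SDS/proteinase K, 30 min at 37 °C. Run on 1% agarose (55 V, 2 h), stained with ethidium bromide.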

MCF7 = assay: Cytotoxicity against human MCF7 cells after 72 hrs by MTT assay; assay type: functional; details: MCF7, 72 h; outline: as §1
[3] = biological target: DNA topoisomerase 2-alpha (Homo sapiens) (UniProt P11388); assay: Inhibition of human DNA topoisomerase 2-mediated decatenation of catenated kinetoplast DNA at 1 uM after 1 hr by agarose gel electrophoresis; outline: as §2
PC-3 = assay: Cytotoxicity against human PC3 cells after 72 hrs by MTT assay; assay type: functional; details: PC-3, 72 h; outline: as §1
[4] = Cytotoxicity against human U373 cells after 72 hrs by MTT assay; assay type: functional, U-373MG ATCC; details: U373 MG; outline: as §1
A549 = assay: Cytotoxicity against human A549 cells after 72 hrs by MTT assay; assay type: functional; details: A549, 72 h; outline: as §1
[5] = biological target: T1, DNA topoisomerase 1 (Homo sapiens); assay: Inhibition of human DNA topoisomerase 1-mediated relaxation of supercoiled pGEM1 plasmid DNA at 250 uM after 30 mins by agarose gel electrophoresis
Outline: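 Enzyme source: nuclear extract of MCF-7 cells (0.1 μL). 250 ng supercoiled pGEM1 plasmid incubated 30 min at 37 °C with compound (10–250 μM) in 10 mM Tris pH 7.9, 100 mM KCl, 10 mM MgCl2, 0.5 mM DTT, 0.5 mM EDTA, 0.03 mg/mL BSA. Camptothecin 100 μM as positive control. Stopped with SDS/proteinase K, 30 min at 37 °C. Run on 1% agarose, stained with ethidium bromide.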

Structure (SMILES)	Activity [1]	inhibition [2]	inhibition [3]	inhibition [5]	GI50 (Jurkat) [nM]	GI50 (HeLa) [nM]	Activity (U-373MG ATCC)	GI50 (LoVo) [nM]	GI50 (SK-MEL) [nM]	GI50 (MCF7) [nM]	GI50 (PC-3) [nM]	GI50 [4] [nM]	GI50 (A549) [nM]
CSc1ccc(C2C3=C(Nc4[nH]c(=O)[nH]c(=O)c42)c2ccccc2C3=O)cc1 (stereo not given)	inactive	–	–	Active	190	370	Active	490	1800	360	400	100	470
CSc1ccc(-c2c3c(nc4[nH]c(=O)[nH]c(=O)c24)-c2ccccc2C3=O)cc1	inactive	Active	Active	Active	50	170	Active	290	230	450	190	100	610
O=C1c2ccccc2-c2nc3[nH]c(=O)[nH]c(=O)c3c(-c3ccc(Cl)cc3Cl)c21	–	–	–	–	810	890	–	2900	3500	7400	2800	4200	7800

Second part, led by results:

Activity [1]	inhibition [2]	inhibition [3]	inhibition [5]	Structure (SMILES)	GI50 (Jurkat) [nM]	GI50 (HeLa) [nM]	Activity (U-373MG ATCC)	GI50 (LoVo) [nM]	GI50 (SK-MEL) [nM]	GI50 (MCF7) [nM]	GI50 (PC-3) [nM]	GI50 [4] [nM]	GI50 (A549) [nM]
inactive	Active	Active	–	Cc1ccc(-c2c3c(nc4[nH]c(=O)[nH]c(=O)c24)-c2ccccc2C3=O)cc1C	170	190	Active	330	450	190	480	500	140
–	Active	–	–	COc1cccc2c1C(=O)c1c(O)c3c(c(O)c1C2=O)C[C@@](O)(C(=O)CO)C[C@@H]3O[C@H]1C[C@H](N)[C@H](O)[C@H](C)O1	–	–	–	–	–	–	–	–	–
inactive	–	–	–	Cc1ccc(C2C3=C(Nc4[nH]c(=O)[nH]c(=O)c42)c2ccccc2C3=O)cc1C (stereo not given)	190	780	Active	490	960	340	4200	430	290
